Results published in ChEMBL document CHEMBL1141052, “Boro-norleucine as a P1 residue for the design of selective and potent DPP7 inhibitors” (Bioorg Med Chem Lett, 2005).

What was measured:
Dipeptidyl peptidase 4 [1] = molecular target: T1, Dipeptidyl peptidase 4 (Homo sapiens, UniProt P27487); assay: Percent inhibition against human dipeptidylpeptidase 4 at 33 uM concentration
Target sequence in this assay (P27487 whole entry, looked up): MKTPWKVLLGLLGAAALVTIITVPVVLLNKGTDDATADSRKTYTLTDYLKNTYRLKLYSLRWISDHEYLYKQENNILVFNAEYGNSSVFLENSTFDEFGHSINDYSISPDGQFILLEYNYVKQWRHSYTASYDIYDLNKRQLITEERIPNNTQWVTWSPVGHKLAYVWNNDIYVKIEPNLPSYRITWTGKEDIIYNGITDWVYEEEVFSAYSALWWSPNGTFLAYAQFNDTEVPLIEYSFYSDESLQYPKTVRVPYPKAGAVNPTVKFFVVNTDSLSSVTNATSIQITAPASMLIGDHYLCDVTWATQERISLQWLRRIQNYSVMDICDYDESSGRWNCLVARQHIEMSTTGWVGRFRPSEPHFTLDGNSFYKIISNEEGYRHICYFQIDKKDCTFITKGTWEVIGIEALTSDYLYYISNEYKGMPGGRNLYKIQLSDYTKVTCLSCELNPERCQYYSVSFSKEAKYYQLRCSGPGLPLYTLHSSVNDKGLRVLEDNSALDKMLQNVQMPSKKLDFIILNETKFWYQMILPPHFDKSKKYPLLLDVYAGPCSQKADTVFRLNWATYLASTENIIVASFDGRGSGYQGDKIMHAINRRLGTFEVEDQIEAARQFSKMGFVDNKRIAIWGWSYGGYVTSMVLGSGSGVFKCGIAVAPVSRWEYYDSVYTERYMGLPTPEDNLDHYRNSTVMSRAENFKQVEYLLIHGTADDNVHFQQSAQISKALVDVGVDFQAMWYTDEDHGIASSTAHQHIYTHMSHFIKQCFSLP

Dipeptidyl peptidase 8 = Dipeptidyl peptidase 8 (Homo sapiens, UniProt Q6V1X1); assay: Inhibitory concentration against human dipeptidylpeptidase 8 using FP-TAMRA incubated for 30 min; ni = no inhibition at 20 uM concentration
Summary of the method: (§1)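 DPP8 and DPP9 from MDA-MB-435 cell lysate. Compounds dissolved in 50% DMSO/50 mM glycine buffer pH 2.5 (final DMSO 1% v/v), serially diluted into lysate, FP-TAMRA activity-based probe labeling, 30 min, quenched with loading buffer. Labeled enzyme resolved by SDS–PAGE, TAMRA fluorescence read by flatbed gel scanner. Duplicates; activity as % of enzyme-alone control, IC50 from Hill fit.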

Prolyl endopeptidase FAP = molecular target: T2, Prolyl endopeptidase FAP (Homo sapiens, UniProt Q12884); assay: Inhibitory concentration against human fibroblast activation protein alpha; ni = no inhibition at 33 uM concentration
T2 sequence (Q12884 whole entry): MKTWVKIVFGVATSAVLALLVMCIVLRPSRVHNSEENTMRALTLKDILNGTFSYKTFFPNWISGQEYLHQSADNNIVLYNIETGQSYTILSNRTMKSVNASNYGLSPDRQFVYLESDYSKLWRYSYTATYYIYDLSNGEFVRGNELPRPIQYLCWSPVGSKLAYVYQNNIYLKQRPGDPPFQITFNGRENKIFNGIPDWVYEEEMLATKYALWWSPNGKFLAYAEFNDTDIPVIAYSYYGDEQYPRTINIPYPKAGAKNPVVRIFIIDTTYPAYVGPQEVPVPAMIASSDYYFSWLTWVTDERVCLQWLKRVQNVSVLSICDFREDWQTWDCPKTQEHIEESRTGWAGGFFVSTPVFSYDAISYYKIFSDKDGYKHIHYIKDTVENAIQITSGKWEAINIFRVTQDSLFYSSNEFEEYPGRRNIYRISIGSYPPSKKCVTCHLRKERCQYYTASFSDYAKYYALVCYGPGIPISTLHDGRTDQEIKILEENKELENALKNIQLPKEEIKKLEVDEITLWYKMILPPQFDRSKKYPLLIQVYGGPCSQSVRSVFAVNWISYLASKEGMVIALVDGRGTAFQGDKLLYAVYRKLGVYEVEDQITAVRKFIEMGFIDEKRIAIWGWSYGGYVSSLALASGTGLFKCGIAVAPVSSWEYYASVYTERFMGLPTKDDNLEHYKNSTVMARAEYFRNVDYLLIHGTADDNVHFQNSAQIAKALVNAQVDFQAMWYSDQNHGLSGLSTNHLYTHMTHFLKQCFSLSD

Dipeptidyl peptidase 9 [2] = molecular target: T3, Dipeptidyl peptidase 9 (Homo sapiens, UniProt Q86TI2); assay: Inhibitory concentration against human dipeptidylpeptidase 9 using FP-TAMRA incubated for 30 min; ni = no inhibition at 20 uM concentration; summary of the method: as §1
Target sequence in this assay (Q86TI2 whole entry): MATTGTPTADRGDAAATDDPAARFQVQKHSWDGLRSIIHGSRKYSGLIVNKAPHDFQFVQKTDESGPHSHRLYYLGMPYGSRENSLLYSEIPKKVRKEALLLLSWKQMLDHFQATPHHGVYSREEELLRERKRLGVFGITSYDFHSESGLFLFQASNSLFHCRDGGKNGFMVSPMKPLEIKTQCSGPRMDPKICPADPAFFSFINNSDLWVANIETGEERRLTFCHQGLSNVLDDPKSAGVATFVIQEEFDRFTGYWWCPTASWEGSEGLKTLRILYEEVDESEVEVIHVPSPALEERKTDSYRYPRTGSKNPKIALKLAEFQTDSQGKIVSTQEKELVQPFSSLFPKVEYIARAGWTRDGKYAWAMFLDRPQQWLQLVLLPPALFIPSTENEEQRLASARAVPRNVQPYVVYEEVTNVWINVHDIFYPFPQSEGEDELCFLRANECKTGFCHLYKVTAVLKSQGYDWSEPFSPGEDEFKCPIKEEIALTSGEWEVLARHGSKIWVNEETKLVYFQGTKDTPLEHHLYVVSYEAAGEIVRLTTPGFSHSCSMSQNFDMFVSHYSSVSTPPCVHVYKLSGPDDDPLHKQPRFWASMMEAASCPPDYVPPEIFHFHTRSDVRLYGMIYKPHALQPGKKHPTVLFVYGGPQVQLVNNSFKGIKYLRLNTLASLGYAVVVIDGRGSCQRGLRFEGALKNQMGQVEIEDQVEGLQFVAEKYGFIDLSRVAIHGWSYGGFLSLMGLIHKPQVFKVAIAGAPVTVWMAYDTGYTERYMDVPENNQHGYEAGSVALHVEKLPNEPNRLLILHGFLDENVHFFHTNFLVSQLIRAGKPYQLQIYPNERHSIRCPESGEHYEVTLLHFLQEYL

Dipeptidyl peptidase 2 = Dipeptidyl peptidase 2 (Homo sapiens, UniProt Q9UHL4); assay: Inhibitory concentration against human dipeptidylpeptidase 7
Dipeptidyl peptidase 4 [3] = molecular target: T1, Dipeptidyl peptidase 4; assay: Inhibitory concentration against human dipeptidylpeptidase 4
Target sequence in this assay (P27487 whole entry): as the sequence (P27487 whole entry, looked up) above

Dipeptidyl peptidase 9 [4] = molecular target: T3, Dipeptidyl peptidase 9; assay: Percentage inhibition against human dipeptidylpeptidase 9 using FP-TAMRA incubated for 30 min at 20 uM concentration; summary of the method: as §1
Target sequence in this assay (Q86TI2 2-863 limits assumed): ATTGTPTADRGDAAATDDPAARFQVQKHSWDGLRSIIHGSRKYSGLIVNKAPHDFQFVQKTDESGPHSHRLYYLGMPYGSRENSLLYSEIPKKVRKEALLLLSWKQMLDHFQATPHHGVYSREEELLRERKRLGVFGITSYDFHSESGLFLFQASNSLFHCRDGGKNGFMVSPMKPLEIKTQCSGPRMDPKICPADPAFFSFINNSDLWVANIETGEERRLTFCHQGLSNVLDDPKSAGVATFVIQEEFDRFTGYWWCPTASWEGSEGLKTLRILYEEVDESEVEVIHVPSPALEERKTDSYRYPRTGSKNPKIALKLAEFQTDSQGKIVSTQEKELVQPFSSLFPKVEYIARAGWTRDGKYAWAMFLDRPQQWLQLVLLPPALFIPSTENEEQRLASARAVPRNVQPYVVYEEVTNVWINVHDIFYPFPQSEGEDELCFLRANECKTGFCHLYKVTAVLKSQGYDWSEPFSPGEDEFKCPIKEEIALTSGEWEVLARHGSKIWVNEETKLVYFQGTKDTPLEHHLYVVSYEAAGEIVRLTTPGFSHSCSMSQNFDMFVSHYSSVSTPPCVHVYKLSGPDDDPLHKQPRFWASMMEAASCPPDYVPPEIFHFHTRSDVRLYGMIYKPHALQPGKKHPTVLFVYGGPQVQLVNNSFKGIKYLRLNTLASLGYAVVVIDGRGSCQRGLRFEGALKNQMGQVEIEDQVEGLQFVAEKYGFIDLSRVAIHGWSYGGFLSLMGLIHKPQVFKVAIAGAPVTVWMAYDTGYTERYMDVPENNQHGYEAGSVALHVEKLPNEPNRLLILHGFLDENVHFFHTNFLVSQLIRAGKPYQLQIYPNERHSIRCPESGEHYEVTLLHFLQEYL

Dipeptidyl peptidase 4 [5] = molecular target: T1, Dipeptidyl peptidase 4
Target sequence in this assay (P27487 whole entry): as the sequence (P27487 whole entry, looked up) above

Dipeptidyl peptidase 8, sequence (Q6V1X1 whole entry): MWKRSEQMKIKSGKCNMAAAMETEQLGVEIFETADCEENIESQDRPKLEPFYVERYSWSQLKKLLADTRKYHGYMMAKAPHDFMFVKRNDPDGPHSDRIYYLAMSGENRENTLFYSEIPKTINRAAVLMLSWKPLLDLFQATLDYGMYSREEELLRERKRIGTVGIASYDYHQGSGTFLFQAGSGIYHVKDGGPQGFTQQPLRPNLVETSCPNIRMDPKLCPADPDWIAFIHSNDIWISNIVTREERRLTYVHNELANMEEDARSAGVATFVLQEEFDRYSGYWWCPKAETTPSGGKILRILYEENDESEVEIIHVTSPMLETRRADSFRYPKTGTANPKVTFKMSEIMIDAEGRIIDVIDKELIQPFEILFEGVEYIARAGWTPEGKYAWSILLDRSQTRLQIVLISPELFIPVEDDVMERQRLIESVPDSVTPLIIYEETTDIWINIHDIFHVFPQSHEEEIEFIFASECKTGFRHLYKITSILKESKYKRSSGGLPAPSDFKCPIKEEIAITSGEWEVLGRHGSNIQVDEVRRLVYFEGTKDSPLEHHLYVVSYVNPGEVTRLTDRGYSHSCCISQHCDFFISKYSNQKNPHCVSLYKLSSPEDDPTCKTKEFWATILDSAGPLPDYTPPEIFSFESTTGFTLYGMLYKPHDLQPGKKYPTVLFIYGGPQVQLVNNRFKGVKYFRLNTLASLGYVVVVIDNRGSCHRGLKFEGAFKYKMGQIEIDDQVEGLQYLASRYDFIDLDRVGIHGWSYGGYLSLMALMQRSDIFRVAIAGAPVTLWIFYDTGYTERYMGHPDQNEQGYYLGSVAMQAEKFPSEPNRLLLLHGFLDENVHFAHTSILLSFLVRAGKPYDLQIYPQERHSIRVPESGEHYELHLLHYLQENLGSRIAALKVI

Compound	IC50 (Prolyl endopeptidase FAP)	IC50 (Dipeptidyl peptidase 2) [nM]	IC50 (Dipeptidyl peptidase 4 [3]) [nM]	inhibition (Dipeptidyl peptidase 4 [1]) [%]	IC50 (Dipeptidyl peptidase 8)	IC50 (Dipeptidyl peptidase 9 [2])	inhibition (Dipeptidyl peptidase 9 [4]) [%]	IC50 (Dipeptidyl peptidase 4 [5])
CCCC[C@H](N)C(=O)N1CCC[C@@H]1B(O)O		2	4.5					
CC(C)[C@H](N)C(=O)N[C@@H](C)B(O)O		160						
CCCC[C@@H](NC(=O)[C@H](C)N)B(O)O	No inhibition	220					40	Not Active
CCCC[C@@H](NC(=O)[C@@H]1CCCN1)B(O)O	No inhibition	890			No inhibition		35	Not Active
NCC[C@H](N)C(=O)N1CCC[C@@H]1B(O)O		0.72	15					
CCCCCNC(=O)[C@@H](N)CCN	No inhibition	2600			No inhibition	No inhibition		Not Active
CCCC[C@@H](NC(=O)[C@@H](N)CCCCN)B(O)O	No inhibition	3.7						Not Active
CCCC[C@@H](NC(=O)[C@@H](N)CCN)B(O)O	No inhibition	0.48		40				

Continued, in another order:

IC50 (Prolyl endopeptidase FAP)	IC50 (Dipeptidyl peptidase 2) [nM]	IC50 (Dipeptidyl peptidase 4 [3]) [nM]	Compound	inhibition (Dipeptidyl peptidase 4 [1]) [%]	IC50 (Dipeptidyl peptidase 8)	IC50 (Dipeptidyl peptidase 9 [2])	inhibition (Dipeptidyl peptidase 9 [4]) [%]	IC50 (Dipeptidyl peptidase 4 [5])
No inhibition	5500		CCCCCNC(=O)[C@@H](N)CCCC	35	No inhibition	No inhibition		
No inhibition	71	810	CCCC[C@@H](NC(=O)[C@@H](N)CCC)B(O)O					
No inhibition	4.7	1200	CCCC[C@@H](NC(=O)[C@@H](N)CCCN)B(O)O					
No inhibition	18	370	CCCC[C@@H](NC(=O)[C@@H](N)CCCC)B(O)O					
No inhibition	8.2	2000	CCCC[C@@H](NC(=O)[C@@H](N)CN)B(O)O		No inhibition			
No inhibition	40	17000	CCCC[C@@H](NC(=O)[C@@H](N)C(C)C)B(O)O					
No inhibition	49	32000	CCCC[C@@H](NC(=O)[C@@H](N)CC)B(O)O					
